Here are results for 102 compounds from PubChem BioAssay AID720702 (The Scripps Research Institute Molecular Screening Center, 2013).

Each structure is given as a SMILES string. About 1,200 (0.32%) of roughly 370,000 compounds were called active.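 Rule for the calls: active = inhibition above the mean of all tested compounds plus 3 SD, set per campaign (cut at about 25% in these data); inactive = the rest.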 The full list was thinned out, with actives kept by preference.

The target of the assay is Tyrosyl-DNA phosphodiesterase 2 (Homo sapiens) (UniProt O95551). Description: human TDP2 enzyme inhibitors, primary screen, biochemical, epi absorbance, recombinant enzyme (AID 720702).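 Note: 0% = DMSO with enzyme and 100% = buffer with substrate but no TDP2.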 The note with it: recombinant TDP2, T5PNP hydrolysis, p-nitrophenol absorbance 415 nm; at 12.8 µM; active compounds read high. In outline: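 Material: recombinant human TDP2; quantity: TDP2 enzyme at 120 nM final; medium: Tris-HCl pH 7.5 with MgCl2; compound: single concentration, 12.8 µM nominal, with 1% DMSO; incubation: 2 h enzyme incubation at 37 °C; signal: epi absorbance; measure: percent inhibition; benchmarks: high control without enzyme, low control DMSO plus TDP2; repeats: singlicate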
Sequence of Tyrosyl-DNA phosphodiesterase 2 (Homo sapiens) (O95551 whole entry, looked up): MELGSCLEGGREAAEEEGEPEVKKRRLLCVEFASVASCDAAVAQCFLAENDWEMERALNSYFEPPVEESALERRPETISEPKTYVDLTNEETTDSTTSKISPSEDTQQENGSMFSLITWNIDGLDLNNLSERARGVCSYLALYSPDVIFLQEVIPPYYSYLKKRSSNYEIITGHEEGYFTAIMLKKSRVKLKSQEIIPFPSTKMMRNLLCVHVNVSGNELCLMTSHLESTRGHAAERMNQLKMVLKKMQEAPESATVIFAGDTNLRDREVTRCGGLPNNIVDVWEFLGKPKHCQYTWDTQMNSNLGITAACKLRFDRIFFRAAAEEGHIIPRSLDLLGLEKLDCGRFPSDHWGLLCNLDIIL
Broadly, the inhibition is the drop in the measured response relative to a control, in per cent. Take `O=[N+]([O-])c1ccc(NS(=O)(=O)c2ccccc2)c(Cl)c1`: the inhibition was -17.4% (inactive). Then `Cc1ccc(C)c(OCCC(=O)OCC(=O)N2CCN(c3ccccc3)CC2)c1`, with -10.4% (inactive); and `CCN(CC)CCCC(C)n1c2nc(=O)[nH]c(=O)c-2nc2cc(Cl)ccc21` (configuration not stated), with 24.6% (active).

As for `CCCN(CCC)c1c([N+](=O)[O-])c(=O)oc2ccccc12`, the inhibition was 6.98% (inactive).

Turning to `O=C(NCc1ccccc1Cl)C(=O)NCC1CCCN1S(=O)(=O)c1cccs1` (configuration not stated), the inhibition is 25.5% (active). To `CCCCC1=CC2=CC(=O)C(C)(OC(=O)CC)C(=O)C2=CN1CCCOC(C)C` (configuration not stated) belongs 13.3% (inactive); to `CN1c2ccc(C=O)c3c(C=O)ccc(c23)N(C)C1(C)C`, 48.6% (active). Then `CSc1nnc(-c2ccncc2)n1CCCN1CCCC1=O`, with 3.44% (inactive); and `O=C(O)CCN(Cc1ccccc1)S(=O)(=O)c1c(Cl)cccc1Cl`, with 15.2% (inactive); and `Cc1nn2cc(-c3ccc(Cl)cc3)cnc2c1Br`, with 4.6% (inactive). Take `C=CCN(C(=O)[C@@H](CCCC)[C@@H](O)c1ccc(Cl)cc1)c1ccccc1`: the inhibition was -12.4% (inactive).

As for `CC1CCCC(NC(=O)c2cc(-c3ccncc3)nc3ccccc23)C1C` (configuration not stated), the inhibition was 68.1% (active). To `COC(=O)[C@]12C[C@H](CC(=O)N3CCOCC3)C(=O)N(Cc3ccc(Cl)cc3Cl)C1=C[C@H](C(C)C)O[C@@H]2C1CC1` belongs -1.98% (inactive); to `NC1=CC(=O)C(=O)c2cccnc21`, 70.4% (active); to `Cc1ccc(CCNC(=O)C2CCN(S(=O)(=O)N3CCCC3)CC2)cc1`, 3.54% (inactive).

For `CC(C)C(C#CC1CC1)N(Cc1ccc2c(c1)OCO2)C(N)=NC(=O)/C=C/c1cccc(C(F)(F)F)c1` (configuration not stated), the inhibition is 4.77% (inactive). For the compound `Nc1c(NCCc2ccccc2)c2ccccc2oc1=O`, the inhibition was -16.4% (inactive). As for `Cc1c(C)c(C)c(S(=O)(=O)N2CCC3(CC2)OCCO3)c(C)c1C`, the inhibition is 5.93% (inactive). Then `C=CCn1c(=S)sc2c(=O)[nH]c(C)nc21`, with 0.69% (inactive); and `CCOc1ccc(C(CC(=O)O)NC(=O)C23CC4CC(CC(C4)C2)C3)cc1OC` (configuration not stated), with 0.7% (inactive). `CCCCCCCCCCCCN1[C@@H](CC(C)=O)c2cc(F)cc(F)c2S1(=O)=O`: the inhibition is 2.78% (inactive). To `CC1CN(CCOc2ccccc2[N+](=O)[O-])CC(C)O1` (configuration not stated) belongs 14% (inactive); to `O=C(OCC(=O)N1CCOCC1)c1ccc(N2CCOCC2)c([N+](=O)[O-])c1`, -4.23% (inactive). In the case of `CCSc1nnc(SCC(=O)NNC(=O)c2ccccc2F)s1`, the inhibition was 24.7% (active). In the case of `CCOC(=O)c1c(C)[nH]c2c1-c1ccccc1C(=O)C2=O`, the inhibition is 55.1% (active).

In the case of `O=C(Cn1ncc2c3ccccc3n(Cc3ccccc3)c2c1=O)NCCCN1CCOCC1`, the inhibition is 12.7% (inactive). To `CCc1ccc(NC2Nc3cc(C)nn3S2)cc1` (configuration not stated) belongs -7.9% (inactive); to `CC(C)CCNC(=O)C1CCC(CNc2c(N3CCC(C)CC3)c(=O)c2=O)CC1` (configuration not stated), -1.37% (inactive); to `CC1CCCC(NC(=O)c2cc(S(=O)(=O)N3CCCCC3)ccc2Cl)C1C` (configuration not stated), 5.78% (inactive). For `Oc1ccc(N=Cc2c(O)ccc3ccccc23)cc1`, the inhibition is 29.3% (active). With `CCOC(=O)N1CCC(NC(=O)Cc2cn(C)c3ccccc23)CC1`, the inhibition is -2.66% (inactive). To `Cc1ccc(-n2c(SCC(=O)Nc3ccc(S(=O)(=O)Nc4nccs4)cc3)nnc2-c2ccncc2)cc1` belongs -0.21% (inactive); to `O=c1oc2ccccc2c(CNc2ccccc2)c1[N+](=O)[O-]`, 40.8% (active); to `Brc1ccc(COCCc2cn(Cc3ccccc3)c3ccccc23)cc1`, -2.78% (inactive). Regarding `COC(=O)c1ccc(C2C(Oc3ccccc3C)C(=O)N2CCc2ccc(OC)c(OC)c2)cc1` (configuration not stated), the inhibition was -12.5% (inactive). Then `Cc1ccsc1C(C(=O)NC1CCCCC1)N(C(=O)Cc1cccs1)C1CC1` (configuration not stated), with -13.4% (inactive); and `O=C(OCC(=O)N1CCN(c2ccccc2)CC1)c1ccc([N+](=O)[O-])s1`, with 31.9% (active). In the case of `O=Cc1cn(-c2ccccc2)nc1-c1ccccn1`, the inhibition was 31.4% (active). Then `CCN1C(=O)c2cccc3c(S(=O)(=O)Nc4ccccc4O)ccc1c23`, with -2.02% (inactive); and `COc1ccccc1C(=O)CSc1nnc(-c2ccccn2)n1-c1ccccc1`, with -12.9% (inactive). As for `CN(C)c1ccc(C(CC(=O)O)C(=O)O)cc1` (configuration not stated), the inhibition was -4.74% (inactive). Consider `c1ccc(Cc2cc[n+](Cc3ccccc3)cc2)cc1`, for which the inhibition is 6.8% (inactive). To `CCN(CC)CCCNC(=O)CCn1nc(-c2ccc(Cl)cc2)ccc1=O` belongs -8.35% (inactive). Then `CCc1ccccc1NC(=S)Nc1cc(OC)c(NC(=O)C(C)C)cc1OC`, with 39.9% (active); and `CCOC(=O)c1nc(N)sc1C(=O)OCC`, with -14.1% (inactive); and `CC1=NN(C(=O)Cc2ccc(C)cc2)C(O)(c2cccnc2)C1` (configuration not stated), with -0.61% (inactive). To `O=C(NN1C(=O)C2C3C=CC(O3)C2C1=O)c1ccccc1` (configuration not stated) belongs -12.4% (inactive); to `O=C(NCc1ccccc1)[C@H]1CCCN1C(=O)[C@@H]1CCCN1C(=O)c1ccc(Cl)cc1Cl`, -1.81% (inactive).

Turning to `CC1(OC(=O)C2CCCC2)C(=O)C=C2C=C(c3ccc(C#N)cc3)OC=C2C1=O` (configuration not stated), the inhibition was 0.49% (inactive).

Consider `O=C(Cc1ccc(NC(=O)C2CCCN(C(=O)CCc3ccccc3)C2)cc1)Nc1ccc(C(=O)N2CCOCC2)cc1` (configuration not stated), for which the inhibition was -19.6% (inactive). For `CC1(C)OC(=O)C(=CSc2ccc(C(C)(C)C)cc2)C(=O)O1`, the inhibition is -0.61% (inactive).

On to `Cc1ccc(C(=O)Nc2c(-c3ccccc3)[nH][nH]c2=O)cc1`, for which the inhibition is 44.4% (active). Then `Clc1ccc(-n2c(COc3ccccc3)nnc2SCc2nc3ccccc3[nH]2)cc1`, with -3.9% (inactive); and `Cc1ccc(-n2c(SCC(=O)Nc3ccc(S(=O)(=O)Nc4nccs4)cc3)nnc2-c2cccnc2)cc1`, with -18.4% (inactive); and `O=S(=O)(c1ccc2c(c1)OCCCO2)N1CCN(S(=O)(=O)c2c(F)cccc2F)CC1`, with -13.6% (inactive). Regarding `COC(=O)CC1CCc2cc(C)cc(C(CC(C)C)NC(=O)[C@H](CC(C)C)NC(=O)OCc3ccccc3)c2O1` (some centres not stated), the inhibition is -0.76% (inactive). To `COc1ccccc1CN1CCN(C(c2ccccc2)c2ccccc2)CC1` belongs 25.9% (active). Then `C[C@@H]1CN([C@@H](C)CO)C(=O)c2cccc(NC(=O)Nc3cccc4ccccc34)c2O[C@H]1CN(C)S(=O)(=O)c1ccccc1F`, with -6.81% (inactive); and `O=C1c2ccccc2-c2ncnc3c(N4CCOCC4)cc(N4CCOCC4)c1c23`, with -13.8% (inactive). Then `CCCCCCCCc1c(O)nc(-n2[nH]c(C)c(CCO)c2=O)[nH]c1=O`, with 41.6% (active); and `COc1cccc(Cn2cc(COC(=O)Nc3ccc(F)cc3)nn2)c1`, with 4.69% (inactive); and `O=C(CSc1nc2sc3c(c2c(=O)n1-c1ccccc1)CCCC3)NN=Cc1ccc(OCc2ccccc2)cc1`, with 8.18% (inactive).

As to `CCC[C@H]1C(=O)CC[C@@]23CCCN2C(=O)CCC[C@@H]13`, the inhibition was 2.8% (inactive). Regarding `Cc1ccc(NC(=O)Cc2nnc(SCC(=O)Nc3nncs3)n2C)cc1`, the inhibition was 9.72% (inactive). Take `CCOC(=O)[C@]12CCCCC/C=C\1N(Cc1ccc(OC)cc1)C(=O)[C@H]2CC(=O)NCCCN1CCCC1=O`: the inhibition was -4.43% (inactive). In the case of `CCOC(=O)C1=C(C(=O)OCC)C2N(Cc3ccc(C#N)cc3)c3ccccc3[C@@]23C[C@@H](C(=O)OC)N(S(=O)(=O)c2ccc(F)cc2)C3=N1` (some centres not stated), the inhibition is 3.59% (inactive). To `Cc1ccc(S(=O)(=O)/N=C2\C=C(NS(=O)(=O)c3ccc(C)cc3)C(=O)c3ccccc32)cc1` belongs 4.19% (inactive); to `COc1cc(NC(=S)NNC(=O)CC(C)C)c(OC)cc1Cl`, 8.52% (inactive). Turning to `Cc1ccc(S(=O)(=O)N(CCCN(C)C)Cc2ccc3c(c2)OCO3)cc1`, the inhibition is 3.37% (inactive). To `CCOC(=O)Cn1c2c(n(-c3ccc(F)cc3)c1=O)C=C(c1ccccc1)[C@@H](C)C(C(=O)N(C)C1CCCCC1)=C2` belongs -5.6% (inactive); to `CCn1c(SCC(C)=O)nc2sc3c(c2c1=O)CCCC3`, -7.52% (inactive). To `Oc1ccc(N=Cc2sc3ccccc3c2Cl)cc1` belongs 28.4% (active); to `COCCCNC(=O)c1ccc(CNS(=O)(=O)c2ccc(NC(C)=O)cc2)cc1`, -0.2% (inactive). To `O=S(=O)(Cc1noc(-c2ccc(OC(F)(F)F)cc2)n1)c1ccc(F)cc1` belongs 1.13% (inactive); to `COc1ccc2c(c1)C(=O)Nc1cc(Cl)ccc1N2`, -17% (inactive); to `Cn1nc(N)c2ncc(C(Cl)(Cl)Cl)nc21`, 33.9% (active). In the case of `CCn1c(=O)n2n(c1=O)[C@@]1(C=C3CCCC[C@H]32)N=C(NC(=O)c2ccccc2)N(Cc2ccccc2)[C@H]1Cc1ccccc1`, the inhibition was 4.32% (inactive). As for `COc1ccccc1CN1CCN(Cc2cc(OC)c(OC)cc2OC)CC1`, the inhibition is 19% (inactive). Then `CCOC(=O)c1ccc(NC(=O)c2c(NCc3ccccc3)[nH]c(=O)[nH]c2=O)cc1`, with 1.1% (inactive); and `O=C(NCc1ccc(Cl)cc1)C(=O)NCC1CCCN1S(=O)(=O)c1cccs1` (configuration not stated), with 6.77% (inactive). For `CCCCc1c(O)nc2n(c1=O)CCS2`, the inhibition was 7.5% (inactive). In the case of `C=C(C)CNC(=O)c1ccc(OC2CCN(C(=O)COC)CC2)cc1`, the inhibition was -0.83% (inactive).

Consider `O=C(CSc1ccc(-c2ccccn2)nn1)Nc1ccccc1`, for which the inhibition was -4.03% (inactive). To `CCOC(=O)C1=C(C)c2ccccc2OC1C(=O)OCC` (configuration not stated) belongs -3.4% (inactive). Turning to `Cc1cc(C)n2ncc(C(=O)Nc3ccc4c(c3)OCCO4)c2n1`, the inhibition is -3.81% (inactive). As for `CCOC(=O)C1CCN(C(=O)C(C)(C)NC(=O)Nc2ccccc2Cl)CC1`, the inhibition is 1.3% (inactive). Take `C=C(C)C#CC(Cc1ccccc1)N(CC1CC1)/C(N)=N/C(=O)OCc1ccccc1` (configuration not stated): the inhibition was 4.08% (inactive). Then `COc1ccc(CCC(C)N2CCc3ccccc3C2)cc1` (configuration not stated), with -2.33% (inactive); and `Cc1coc2c(O)cc3c(c12)OC1(N2CCCCC2)C(=O)NCCCC31` (configuration not stated), with 24.4% (inactive); and `COCCN1C=C2C(=O)C(C)(OC(=O)C3CCCC3)C(=O)C=C2C=C1c1ccsc1` (configuration not stated), with 31.4% (active). With `COc1ccc(Cl)cc1NC(=O)CN1CCN(C(=O)N2CCOCC2)CC1`, the inhibition is 5.78% (inactive).

As for `COC(=O)[C@]12C[C@H](CC(=O)NCCCN3CCCC3=O)C(=O)N(CCc3ccc(OC)c(OC)c3)C1=C[C@H](COCc1ccccc1)O[C@@H]2C`, the inhibition was 5.78% (inactive). Then `NS(=O)(=O)c1cc(C(=O)OCC(=O)NNC(=O)c2ccccc2)ccc1Cl`, with -0.47% (inactive). For `CS(=O)(=O)N1CCCC(C(=O)N2CCOCC2)C1` (configuration not stated), the inhibition was 7.83% (inactive). Then `C[C@H]1[C@H](NC(=O)c2cccc(N(C)C)c2)CC[C@@]23CCCN2C(=O)CCC[C@@H]13`, with -4.75% (inactive); and `CCOC(=O)c1ccc(NC(=O)c2c(N)n(C)c(=O)[nH]c2=O)cc1`, with 3.07% (inactive). Then `COc1cccc(CNC(=O)C2CCCN(c3nc4ccccc4o3)C2)c1OC` (configuration not stated), with -1.52% (inactive); and `O=C(NC1CC1)c1ccc(-c2ccccc2)cc1`, with -8.19% (inactive).

For `O=C(NCCCCO)C(F)(F)C(F)(F)C(F)(F)C(=O)NCCCCO`, the inhibition was -4.23% (inactive). With `O=C(c1ccccc1)c1ccc(-c2ccccc2C(=O)NC2CCCCN(Cc3ccc(Cl)cc3)C2=O)cc1` (configuration not stated), the inhibition was 15.2% (inactive).

Turning to `O=C(NCCCc1ccccc1)[C@H](Cc1ccccc1)NC1(C(=O)NCCc2c[nH]c3ccccc23)CCC1`, the inhibition is 2.05% (inactive). Then `Cc1cc(C)nc(NC(=S)N2CCN(c3ccc(C(F)(F)F)cn3)CC2)c1`, with -1.93% (inactive).
